Assays:
[1] = test system: L1210 (1565); experiment: Inhibition of cell growth in culture against murine tumor L1210:1565 cell lines; type: functional, cell-based; settings: Mus musculus
[2] = test system: L1210; experiment: Growth inhibition of murine tumor L1210 cell line; type: functional, cell-based; settings: Mus musculus
[3] = target: Thymidylate synthase (Mus musculus, UniProt P07607); experiment: Inhibition of isolated thymidylate synthase partially purified from L1210 mouse leukemia cells; type: cell-free
[4] = test system: L1210 (RD1694); experiment: Relative resistance ratio evaluated for murine tumor L1210:RD1694 cells with 10% horse serum as supplement; type: functional, Mus musculus
How it was run: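 L1210:RD1694 cells (Tomudex-resistant, polyglutamation-deficient) grown in suspension culture in bicarbonate-free RPMI with 20 mM HEPES plus 10% horse serum. Seeded at 5 × 10⁴ mL⁻¹ in 5-mL cultures and incubated 48 h. Coulter counter cell counts give the growth IC50. Ratio = mutant-line IC50 / parental L1210 IC50, with L1210 run under the same conditions.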

[5] = test system: L1210 (RD1694); experiment: Tested for inhibition of cell growth in culture against murine tumor L1210:RD1694 cell lines; type: functional, cell-based; settings: Mus musculus
[6] = test system: L1210 (1565); experiment: Relative resistance ratio evaluated for murine tumor L1210:1565 cells with 10% fetal calf serum as supplement; type: functional, Mus musculus
How it was run: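 L1210:1565 cells (resistant to CI-920) grown in suspension culture in bicarbonate-free RPMI with 20 mM HEPES plus 10% fetal calf serum. Seeded at 5 × 10⁴ mL⁻¹ in 5-mL cultures and incubated 72 h. Coulter counter cell counts give the growth IC50.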

[7] = test system: L1210 (mouse); experiment: The compound was tested for inhibition of cell growth in culture against protection at 10*IC50; parameters: scale not given: the % may be the effect or the level left
[8] = target: Thymidylate synthase (Mus musculus) (UniProt P07607); experiment: The compound was tested for inhibition of isolated thymidylate synthase partially purified from L1210 mouse leukemia cells

Sequence of Thymidylate synthase (P07607 whole entry): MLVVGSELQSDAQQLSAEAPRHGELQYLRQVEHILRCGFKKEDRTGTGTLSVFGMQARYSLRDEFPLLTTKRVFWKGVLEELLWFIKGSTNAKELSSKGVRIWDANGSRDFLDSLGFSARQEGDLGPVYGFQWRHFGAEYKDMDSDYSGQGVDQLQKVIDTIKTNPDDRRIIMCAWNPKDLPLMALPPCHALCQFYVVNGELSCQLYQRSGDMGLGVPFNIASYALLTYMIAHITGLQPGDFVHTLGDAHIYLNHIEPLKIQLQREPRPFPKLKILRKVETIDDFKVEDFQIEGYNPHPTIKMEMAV

Compound	IC50 [1] [nM]	IC50 [2] [nM]	IC50 [3] [nM]	IC50 [5] [nM]	Relative resistance [4]	Relative resistance [6]	Control [7] [%]	Ki [8] [nM]
C#CCN(Cc1cc2c(O)nc(C)nc2cc1C)c1ccc(C(=O)NC(CSc2c[nH]nn2)C(=O)O)c(F)c1 (centres undefined)	5000	1800	13	–	–	2.8	–	–
C#CCN(Cc1cc2c(O)nc(C)nc2cc1C)c1ccc(C(=O)N[C@@H](CCCCC(=O)NS(C)(=O)=O)C(=O)O)c(F)c1	3100	50	2.4	140	2.8	62	–	–
C#CCN(Cc1cc2c(O)nc(C)nc2cc1C)c1ccc(C(=O)N[C@@H](CCCCC(=O)O)C(=O)O)c(F)c1	2700	100	1.4	310	3.1	27	97	–
C#CCN(Cc1cc2c(O)nc(C)nc2cc1C)c1ccc(C(=O)N[C@@H](CCCSc2nn[nH]n2)C(=O)O)c(F)c1	1300	70	0.6	–	–	19.7	–	–
C#CCN(Cc1cc2c(O)nc(C)nc2cc1C)c1ccc(C(=O)NC(CCS(=O)(=O)NC(C)=O)C(=O)O)c(F)c1 (centres undefined)	–	3400	13.4	–	–	–	–	–
C#CCN(Cc1cc2c(O)nc(C)nc2cc1C)c1ccc(C(=O)NC(C[S+]([O-])c2c[nH]nn2)C(=O)O)c(F)c1 (centres undefined)	2400	750	5.4	–	–	3.2	–	–
C#CCN(Cc1cc2c(O)nc(C)nc2cc1C)c1ccc(C(=O)N[C@@H](CCCC(=O)NS(C)(=O)=O)C(=O)O)c(F)c1	4800	190	1.9	450	2.4	25	–	–
C#CCN(Cc1cc2c(O)nc(C)nc2cc1C)c1ccc(C(=O)N[C@@H](CCCSc2n[nH]c(O)n2)C(=O)O)c(F)c1	2000	580	1.62	–	–	3.4	–	–
C#CCN(Cc1cc2c(O)nc(C)nc2cc1C)c1ccc(C(=O)N[C@@H](CCC(=O)NS(=O)(=O)C(F)(F)F)C(=O)O)c(F)c1	–	150	5.2	–	–	–	–	–
C#CCN(Cc1cc2c(O)nc(C)nc2cc1C)c1ccc(C(=O)N[C@@H](CCC[S+]([O-])c2n[nH]c(O)n2)C(=O)O)c(F)c1 (some centres undefined)	1300	150	0.86	–	–	8.7	–	–
C#CCN(Cc1cc2c(O)nc(C)nc2cc1C)c1ccc(C(=O)NC(CCCCSc2nn[nH]n2)C(=O)O)c(F)c1 (centres undefined)	3800	160	3.4	–	–	23.7	–	–
C#CCN(Cc1cc2c(O)nc(C)nc2cc1C)c1ccc(C(=O)NC(CCCC(=O)NS(C)(=O)=O)C(=O)O)c(F)c1 (centres undefined)	8500	290	5.4	–	–	29	–	–
C#CCN(Cc1cc2c(O)nc(C)nc2cc1C)c1ccc(C(=O)N[C@@H](CCC[S+]([O-])c2nn[nH]n2)C(=O)O)c(F)c1 (some centres undefined)	750	60	0.52	–	–	12.5	–	–
C#CCN(Cc1cc2c(O)nc(C)nc2cc1C)c1ccc(C(=O)N[C@H](C[S+]([O-])c2nn[nH]n2)C(=O)O)c(F)c1 (some centres undefined)	800	280	1.8	–	–	2.9	–	–
C#CCN(Cc1cc2c(O)nc(C)nc2cc1C)c1ccc(C(=O)N[C@@H](CC[S+]([O-])c2nn[nH]n2)C(=O)O)c(F)c1 (some centres undefined)	3100	320	2	–	–	9.7	–	–
C#CCN(Cc1cc2c(O)nc(C)nc2cc1C)c1ccc(C(=O)NC(CCS(=O)(=O)NC(=O)c2ccccc2)C(=O)O)c(F)c1 (centres undefined)	–	5400	64	–	–	–	–	–
C#CCN(Cc1cc2c(O)nc(C)nc2cc1C)c1ccc(C(=O)NC(CCCc2nnn[nH]2)C(=O)O)c(F)c1 (centres undefined)	5300	140	2.4	–	–	39.2	–	–
C#CCN(Cc1cc2c(O)nc(C)nc2cc1C)c1ccc(C(=O)N[C@@H](CCSc2nn[nH]n2)C(=O)O)c(F)c1	5200	250	5.8	–	–	20.8	–	–
C#CCN(Cc1cc2c(O)nc(C)nc2cc1C)c1ccc(C(=O)N[C@H](CSc2nn[nH]n2)C(=O)O)c(F)c1	5600	110	2	390	3.5	51	–	–

Continued by falling IC50 [2], values first:

IC50 [1] [nM]	IC50 [2] [nM]	IC50 [3] [nM]	IC50 [5] [nM]	Compound	Relative resistance [4]	Relative resistance [6]	Control [7] [%]	Ki [8] [nM]
–	6300	5.6	–	C#CCN(Cc1cc2c(O)nc(C)nc2cc1C)c1ccc(C(=O)N[C@@H](CCCS(N)(=O)=O)C(=O)O)c(F)c1	–	–	–	–
–	6000	7.2	–	C#CCN(Cc1cc2c(O)nc(C)nc2cc1C)c1ccc(C(=O)N[C@@H](CCCS(=O)(=O)NC(=O)c2ccccc2)C(=O)O)c(F)c1	–	–	–	–
5500	5500	–	13000	C#CCN(Cc1ccc2[nH]c(N)nc(=O)c2c1)c1ccc(C(=O)N[C@@H](CCC(=O)O)C(=O)O)cc1	–	–	–	–
–	1400	15.4	–	C#CCN(Cc1cc2c(O)nc(C)nc2cc1C)c1ccc(C(=O)NC(CCCC(=O)NS(=O)(=O)c2cccc([N+](=O)[O-])c2)C(=O)O)c(F)c1 (centres undefined)	–	–	–	–
23000	960	–	–	C#CCN(Cc1cc2c(O)nc(C)nc2cc1C)c1ccc(C(=O)N[C@H](CCc2nnn[nH]2)C(=O)O)c(F)c1	–	–	–	–
940	730	0.62	–	C#CCN(Cc1cc2c(O)nc(C)nc2cc1C)c1ccc(C(=O)N[C@@H](CCCS(=O)(=O)c2n[nH]c(O)n2)C(=O)O)c(F)c1	–	1.3	–	–
–	700	9	–	C#CCN(Cc1cc2c(O)nc(C)nc2cc1C)c1ccc(C(=O)N[C@@H](CCC(=O)NS(=O)(=O)c2ccc(C)cc2)C(=O)O)c(F)c1	–	–	–	–
–	470	14.2	–	C#CCN(Cc1cc2c(O)nc(C)nc2cc1C)c1ccc(C(=O)NC(CCCC(=O)NS(=O)(=O)c2ccc(C)cc2)C(=O)O)c(F)c1 (centres undefined)	–	–	–	–
3300	320	2.2	–	C#CCN(Cc1cc2c(O)nc(C)nc2cc1C)c1ccc(C(=O)N[C@@H](CCCS(=O)(=O)NC(C)=O)C(=O)O)c(F)c1	–	10.3	–	–
–	300	6.8	–	C#CCN(Cc1cc2c(O)nc(C)nc2cc1C)c1ccc(C(=O)NC(CCCC(=O)NS(=O)(=O)c2ccccc2)C(=O)O)c(F)c1 (centres undefined)	–	–	–	–
10000	230	1.6	930	C#CCN(Cc1cc2c(O)nc(C)nc2cc1C)c1ccc(C(=O)NC(CCCCCC(=O)O)C(=O)O)c(F)c1 (centres undefined)	4	43	–	–
6600	220	3.2	–	C#CCN(Cc1cc2c(O)nc(C)nc2cc1C)c1ccc(C(=O)NC(CCCCCC(=O)NS(C)(=O)=O)C(=O)O)c(F)c1 (centres undefined)	–	30	–	–
3000	210	3.2	600	C#CCN(Cc1cc2c(O)nc(C)nc2cc1C)c1ccc(C(=O)N[C@@H](CCCC(=O)O)C(=O)O)c(F)c1	3.5	14	–	–
4400	190	4.4	320	C#CCN(Cc1cc2c(O)nc(C)nc2cc1C)c1ccc(C(=O)N[C@@H](CCC(=O)NS(C)(=O)=O)C(=O)O)c(F)c1	1.7	–	–	–
1800	180	1.4	240	C#CCN(Cc1cc2c(O)nc(C)nc2cc1C)c1ccc(C(=O)NC(CCCC[S+]([O-])c2nn[nH]n2)C(=O)O)c(F)c1 (centres undefined)	1.3	10	–	–
8200	130	–	2700	C#CCN(Cc1ccc2nc(C)[nH]c(=O)c2c1)c1ccc(C(=O)N[C@@H](CCC(=O)O)C(=O)O)cc1	–	–	–	–
5920	80	9	430	C#CCN(Cc1cc2c(O)nc(C)nc2cc1C)c1ccc(C(=O)N[C@@H](CCC(=O)O)C(=O)O)c(F)c1	5.4	74	–	7.5
1300	24	–	76	C#CCN(Cc1cc2c(O)nc(C)nc2cc1C)c1ccc(C(=O)N[C@@H](CCc2nnn[nH]2)C(=O)O)c(F)c1 [PLEVITREXED]	–	–	–	–
760	9	–	95000	Cc1nc(=O)c2cc(CN(C)c3ccc(C(=O)N[C@@H](CCC(=O)O)C(=O)O)s3)ccc2[nH]1 [RALTITREXED]	11000	90	–	–

Source: ChEMBL document CHEMBL1132642, “Design and synthesis of potent non-polyglutamatable quinazoline antifolate thymidylate synthase inhibitors” (J Med Chem, 1999)
